Results published in the array DNA melting data of Ke et al. (doi:10.1101/2024.01.08.574731).

Legend:
[1] = melting temperature; fluorescence melt of hairpins on a sequencing array, two-state fit, raised by 9.35 °C to match UV melts; details: sodium 0.088 M
How it was run: (§1)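 Melting temperature and folding enthalpy were derived from bootstrapped two-state fits. The fitted temperatures were raised by 9.35 °C to agree with UV melts, and four replicates were combined by inverse variance. The underlying data were Cy3 fluorescence images of library hairpins, with annealed Cy3 and quencher oligos, on a sequenced MiSeq flow cell in 50 mM Na-HEPES pH 8.0, 25 mM NaCl, taken in 2.5 °C steps up to 60 °C, normalised to pre-quench Cy3 and to control constructs.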

[2] = folding enthalpy; higher = less favourable; fluorescence melt of hairpins on a sequencing array, two-state fit; details: sodium 0.088 M
How it was run: as §1

| Sequence | Tm [1] | folding enthalpy [2] |
| --- | --- | --- |
| GTCCCGGGAAACTGGGAC (((((.(....).))))) | 60 °C | -37.2 kcal/mol |
| GTGGAGCGAAAGCTCAC (((.(((....)))))) | 52.1 °C | -12.1 kcal/mol |
| GTCACAGGAAACTGCGAC (((.(((....))).))) | 46.1 °C | -28.8 kcal/mol |
| GATCTAACTTAGATC ((((((...)))))) | 37.3 °C | -29.3 kcal/mol |
| GGGTAGGGAAACTTGCCC (((.(.(....).).))) | 35.6 °C | -20.4 kcal/mol |
| GATCACTGGGTGATC ((((((...)))))) | 57.3 °C | -33.1 kcal/mol |
| GCGCCGCGAAAGCCGAGC ((.(.((....)).).)) | 50.5 °C | -18.9 kcal/mol |
| GATCTTTAAGAAGATC ((((((....)))))) | 41.5 °C | -34.9 kcal/mol |
| GGCGGTTCGAAAGAAGCC (((..(((....)))))) | 41 °C | -16.6 kcal/mol |
| GTGCTTGGAAACAAGCGC (.(((((....))))).) | 61.3 °C | -32.2 kcal/mol |
| GTGGCAGCGAAAGCTCAC (((..(((....)))))) | 43.7 °C | -12.4 kcal/mol |
| GCCCCGCGAAAGCCGCGC ((.(.((....)).).)) | 31.5 °C | -13.7 kcal/mol |
| GCGACCGCTCGC ((((....)))) | 48.1 °C | -17.3 kcal/mol |
| GCGTGTGGAAACGTACGC ((((..(....)..)))) | 50.1 °C | -32.9 kcal/mol |
| GAGAACGAAAGTTCACTC ((((((....)))..))) | 44.3 °C | -17.2 kcal/mol |
| GGGGAAGGAAACTTCTCC ((.((((....)))).)) | 45.4 °C | -35.5 kcal/mol |
| GATCACGCCGTGATC ((((((...)))))) | 63.2 °C | -29.8 kcal/mol |
| GCCCAGCGAAAGCGCGGC (((..((....))..))) | 61.9 °C | -22.1 kcal/mol |
| GCGTATCGAAAGATCGC (((.(((....)))))) | 55.6 °C | -34.2 kcal/mol |
| GTCATCGGAAACGGTGAC ((((.((....)).)))) | 55 °C | -38.1 kcal/mol |

| Sequence | Tm [1] | folding enthalpy [2] |
| --- | --- | --- |
| GAGTTGGGAAACTAGCTC (((.(.(....).).))) | 29 °C | -15 kcal/mol |
| GCGATTGGAAACGATCGC (((((.(....).))))) | 56.4 °C | -49 kcal/mol |
| GATCAGACATCTGATC ((((((....)))))) | 48.2 °C | -39.6 kcal/mol |
| GATCGGACCTCCGATC ((((((....)))))) | 56.6 °C | -40.7 kcal/mol |
| GATCTCGGCGGAGATC ((((((....)))))) | 55.4 °C | -48.8 kcal/mol |
| GATCCTCCTGAGGATC ((((((....)))))) | 57.2 °C | -41.2 kcal/mol |
| GATCATGTTATGATC ((((((...)))))) | 50.3 °C | -36.1 kcal/mol |
| GATCTACTATAGATC ((((((...)))))) | 40.5 °C | -25.1 kcal/mol |
| GATCACTCTTGTGATC ((((((....)))))) | 56.7 °C | -38.5 kcal/mol |
| GATGCTGGAAACGGCATC (((((.(....).))))) | 54.3 °C | -44.1 kcal/mol |
| GTTGGGAAACCAAC (((((....))))) | 51.7 °C | -27.9 kcal/mol |
| GATGCGACGAAAGTCATC (((..(((....)))))) | 27.8 °C | -13 kcal/mol |
| GAGGTCGCGAAAGCGCTC (((..(((....)))))) | 35.1 °C | -9.53 kcal/mol |
| CGCGGAACGCTCCGCG ((((((....)))))) | 57.4 °C | -28.9 kcal/mol |
| GTTCTCGAAAGAGCAAC ((((((....))).))) | 32.7 °C | -17 kcal/mol |
| GATCCGCAGACGGATC ((((((....)))))) | 60.8 °C | -36.3 kcal/mol |
| GCCCTCACGAAAGTGGGC (((..(((....)))))) | 53.5 °C | -19.4 kcal/mol |
| GCGGGGCGAAAGCCGGGC ((..(((....)))..)) | 56 °C | -14.8 kcal/mol |
| GCTGGGCGAAAGCCTTGC ((..(((....)))..)) | 53.2 °C | -17.1 kcal/mol |
